Source: PubChem BioAssay (several laboratories)
This is a sample that favours compounds with a hit; in the whole collection about 6.4% have one here.
MPTP inh: blocks calcium-induced mitochondrial swelling. inhibition, % at 10 µM. hit rate 1.4% among 360,000. AID 602449. isolated mouse mitochondria, Ca2+ swelling absorbance, 30 min;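 active means inhibition of 50% or more, scaled per plate between neutral and stimulator controls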;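 further: 0% = DMSO wells given calcium and 100% = 1 mM EGTA wells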
EBV gp42 inh: inhibitors of Epstein-Barr virus glycoprotein 42 | Q1HVG2 | Fluorescence polarization binding assay, mP read-out | inhibition, % (tested at 21.74 µM) | hit rate 0.42% among 220,000 | AID 1085; in the data active means inhibition above about 50%
Target sequence (Q1HVG2 whole entry, looked up): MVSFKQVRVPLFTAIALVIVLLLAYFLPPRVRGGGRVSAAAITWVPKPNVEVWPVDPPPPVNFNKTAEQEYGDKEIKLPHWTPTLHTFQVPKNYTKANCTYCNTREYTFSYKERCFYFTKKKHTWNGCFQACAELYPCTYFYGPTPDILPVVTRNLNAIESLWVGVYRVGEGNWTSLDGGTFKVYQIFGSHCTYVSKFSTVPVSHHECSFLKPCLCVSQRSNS
CHOP inh: CHOP inhibition in unfolded protein response; CHO-K1 CHOP-promoter luciferase, tunicamycin-induced, 15-18 h; inhibition, % at 10 µM; hit rate 3.8% among 220,000;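 active means compounds that reduced the stress-induced luciferase reporter signal by more than about 70% of percent inhibition, limit read from the data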;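 further: 0% = tunicamycin plus vehicle and 100% = wells without tunicamycin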
GRIN3A LBD mod: NR3A (human) ligand-binding domain modulation. NR3A LBD differential scanning fluorimetry, Tm shift; 0% = protein alone, 100% = glycine-bound protein. Tm shift relative to glycine control, % at 25 µM. hit rate 2.5% among 340,000. AID 1259313;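 active means melting temperature shift of at least 10% of the positive control shift, at one fixed dose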
WT yeast gro inh: growth inhibition of WT yeast, mitochondrial fusion screen; mitochondrial fusion phenotypic screen, WT strain; inhibition, % at 10 µM; hit rate 2.1% among 190,000; AID 1362; in the data active means inhibition above about 58%; tested in S. cerevisiae
TbMetRS inhib: blocks T. brucei methionyl-tRNA synthetase activity; purified T. brucei MetRS, ATP depletion, Kinase-Glo luminescence; hit rate 0.4% among 360,000; inhibition, % at 11.9 µM;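 active means inhibition above a per-plate cutoff of the control wells' mean inhibition plus 3 SD, cut at about 5.5% in these data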;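 further: 0% = DMSO wells median and 100% = median of wells with control inhibitor compound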
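Test system: purified T. brucei MetRS enzyme. Also added: ATP, methionine and E. coli bulk tRNA substrates. Compound: 11.9 µM single point. Schedule: 15 min enzyme-compound preincubation, 2 h reaction, 10 min detection, 25 °C. Signal: luciferase luminescence of residual ATP, Kinase-Glo. Evaluation: percent inhibition versus plate control medians. Controls: DMSO wells, low control.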
TbMetRS confirm: confirmation of Trypanosoma brucei MetRS inhibitors; shares compounds with TbMetRS inhib; T. brucei MetRS enzyme, luminescence (ATP depletion); inhibition, % at 11.9 µM; hit rate 93% among 1,400; AID 624412; in the data active means inhibition above about 7%
Jurkat cytotox: counter-screen for T. brucei MetRS inhibitors: Jurkat cell cytotoxicity. hit rate 12% among 1,400. inhibition, % at 8.3 µM. AID 624413. Jurkat cells viability, ATP luminescence. shares compounds with TbMetRS inhib; in the data active means inhibition above about 15%;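 further: 0% = vehicle and 100% = reference inhibitor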
Tb MetRS inh FP: T. brucei MetRS inhibition, orthogonal assay. shares compounds with TbMetRS inhib. purified T. brucei MetRS, fluorescence polarization. inhibition, % at 11.9 µM. hit rate 44% among 1,400; in the data active means inhibition above about 17%;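 further: 0% = vehicle wells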
Active calls of the source: *.

How did CCc1ccc(NC(=O)CSc2ccccn2)cc1 do in these assays?
MPTP inh: 0; EBV gp42 inh: -3; CHOP inh: -8; GRIN3A LBD mod: 3; WT yeast gro inh: 11; TbMetRS inhib: -1

How did O=C(C(=O)N1CC=C(c2ccccc2)CC1)c1c[nH]c2ccccc12 do in these assays?
MPTP inh: 3; EBV gp42 inh: -3; CHOP inh: 36; GRIN3A LBD mod: 7; WT yeast gro inh: 39; TbMetRS inhib: 7.4*; TbMetRS confirm: 17*; Jurkat cytotox: -1; Tb MetRS inh FP: 10

Results for O=C(Nc1ccccc1)N1CCCC2CCCCC21 (stereo not drawn) ?
MPTP inh: 0; EBV gp42 inh: -32; CHOP inh: -13; GRIN3A LBD mod: 1; WT yeast gro inh: 2; TbMetRS inhib: -1

Results for COc1ccc(NC(=O)C2CCN(S(=O)(=O)c3cccc4nonc34)CC2)cc1 ?
MPTP inh: 0; GRIN3A LBD mod: -7; TbMetRS inhib: 0

Results for COc1ccccc1CN=C1Nc2ccccc2CS1 ?
MPTP inh: -2; EBV gp42 inh: -2; CHOP inh: -11; GRIN3A LBD mod: -1; WT yeast gro inh: 1; TbMetRS inhib: 13*; TbMetRS confirm: 32*; Jurkat cytotox: -3; Tb MetRS inh FP: 11

How did O=C(Nc1ccccc1)N1CCN(c2nc3ccccc3s2)CC1 do in these assays?
MPTP inh: 1; EBV gp42 inh: -11; CHOP inh: 7; GRIN3A LBD mod: -1; WT yeast gro inh: 7; TbMetRS inhib: 0

How did CC1CN(S(=O)(=O)c2cccc(C(=O)Nc3ccccc3N3CCOCC3)c2)CC(C)O1 (stereo not drawn) do in these assays?
MPTP inh: 0; GRIN3A LBD mod: 0; TbMetRS inhib: 0

Results for Cc1ccccc1C(=O)N(C)[C@H]1C[C@H]2c3[nH]c4ccccc4c3CCN2C(=O)[C@H]1[C@H](C)O ?
MPTP inh: -2; TbMetRS inhib: 31*; TbMetRS confirm: 48*; Jurkat cytotox: 4; Tb MetRS inh FP: 18*

What do the screens show for `O=C(NCc1cccc(Br)c1)C1CC2Cn3c(nc4ccccc43)C2N1Cc1ccccc1` (stereo not drawn)?
MPTP inh: -1; GRIN3A LBD mod: -1; TbMetRS inhib: 0

Results for CC(=O)c1ccc(Nc2ccc(-c3ccccc3F)nn2)cc1 ?
MPTP inh: 0; EBV gp42 inh: -4; CHOP inh: -24; GRIN3A LBD mod: 8; WT yeast gro inh: -15; TbMetRS inhib: -1

What do the screens show for `O=C(CSc1nc2ncccc2[nH]1)Nc1ccc2c(c1)OCO2`?
MPTP inh: 2; EBV gp42 inh: 73*; CHOP inh: -13; GRIN3A LBD mod: 2; TbMetRS inhib: 16*; TbMetRS confirm: 27*; Jurkat cytotox: 0; Tb MetRS inh FP: 17*

What do the screens show for `NC(=NCCC[C@H](N)C(=O)O)NO`?
CHOP inh: 3

What do the screens show for `Cc1ccc(S(=O)(=O)N2CC=C(C(=O)NCc3ccccc3)CC2)cc1`?
MPTP inh: -1; EBV gp42 inh: -2; CHOP inh: 15; GRIN3A LBD mod: 7; WT yeast gro inh: 2; TbMetRS inhib: 1
